Assay results published in ChEMBL document CHEMBL2176939, “Rapid discovery of highly potent and selective inhibitors of histone deacetylase 8 using click chemistry to generate candidate libraries” (J Med Chem, 2012).
Active and inactive are the calls of the source. No cut-off for these calls is given here.

Columns and labels:
[1] = target: Histone deacetylase (Homo sapiens) (UniProt Q13547+O15379+Q9UBN7+Q92769+Q9UQL6+Q8WUI4+Q9BY41+Q96DB2+P56524+Q9UKV0+Q969S8); test: Inhibition of HDAC in human HeLa cells nuclear extracts at 3 uM by fluorometric assay; format: cell-free
In short: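 Total HDAC activity of HeLa nuclear extract was measured with a commercial fluorometric deacetylase kit, following the supplier's protocol. Compounds were screened at 3 μM, including crude click-reaction triazoles diluted without purification. Fluorescence was read at ex 360 / em 460 nm, and % inhibition was calculated relative to uninhibited control wells.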

[2] = Growth inhibition of human PBMC PB-N cells incubated for 72 hrs by MTS assay; format: cell-based
In short: (§1)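 Cells plated at 2 × 10⁵ cells/well in culture medium and exposed to inhibitor for 72 h at 37 °C under 5% CO₂. MTS was then added for 2 h, with absorbance read at 490 nm against a 650 nm reference. Wells were also read at compound addition (T₀). % growth = 100[(T − T₀)/(C − T₀)], or […]. GI₅₀ is where % growth = 50.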

[3] = Growth inhibition of human LAN1 cells incubated for 72 hrs by MTS assay; format: functional; details: LAN1, 72 h; in short: as §1
[4] = Growth inhibition of human PBMC PB-O cells incubated for 72 hrs by MTS assay; format: cell-based; in short: as §1
[5] = tested on: NB1; test: Growth inhibition of human NB-1 cells incubated for 72 hrs by MTS assay; format: functional; details: NB1, 72 h; in short: as §1
[6] = tested on: MT4; test: Growth inhibition of human MT4 cells incubated for 72 hrs by MTS assay; format: functional; details: MT4, 72 h; in short: as §1
[7] = tested on: MT2; test: Growth inhibition of human MT2 cells incubated for 72 hrs by MTS assay; format: functional; details: MT2, 72 h; in short: as §1
[8] = tested on: Jurkat; test: Growth inhibition of human Jurkat cells incubated for 72 hrs by MTS assay; format: functional; in short: as §1
[9] = tested on: HH; test: Growth inhibition of human HH cells incubated for 72 hrs by MTS assay; format: functional; in short: as §1
[10] = target: T1, Protein deacetylase HDAC6 (Homo sapiens, UniProt Q9UBN7); test: Inhibition of HDAC6 by fluorometric assay
T1 sequence (Q9UBN7 whole entry): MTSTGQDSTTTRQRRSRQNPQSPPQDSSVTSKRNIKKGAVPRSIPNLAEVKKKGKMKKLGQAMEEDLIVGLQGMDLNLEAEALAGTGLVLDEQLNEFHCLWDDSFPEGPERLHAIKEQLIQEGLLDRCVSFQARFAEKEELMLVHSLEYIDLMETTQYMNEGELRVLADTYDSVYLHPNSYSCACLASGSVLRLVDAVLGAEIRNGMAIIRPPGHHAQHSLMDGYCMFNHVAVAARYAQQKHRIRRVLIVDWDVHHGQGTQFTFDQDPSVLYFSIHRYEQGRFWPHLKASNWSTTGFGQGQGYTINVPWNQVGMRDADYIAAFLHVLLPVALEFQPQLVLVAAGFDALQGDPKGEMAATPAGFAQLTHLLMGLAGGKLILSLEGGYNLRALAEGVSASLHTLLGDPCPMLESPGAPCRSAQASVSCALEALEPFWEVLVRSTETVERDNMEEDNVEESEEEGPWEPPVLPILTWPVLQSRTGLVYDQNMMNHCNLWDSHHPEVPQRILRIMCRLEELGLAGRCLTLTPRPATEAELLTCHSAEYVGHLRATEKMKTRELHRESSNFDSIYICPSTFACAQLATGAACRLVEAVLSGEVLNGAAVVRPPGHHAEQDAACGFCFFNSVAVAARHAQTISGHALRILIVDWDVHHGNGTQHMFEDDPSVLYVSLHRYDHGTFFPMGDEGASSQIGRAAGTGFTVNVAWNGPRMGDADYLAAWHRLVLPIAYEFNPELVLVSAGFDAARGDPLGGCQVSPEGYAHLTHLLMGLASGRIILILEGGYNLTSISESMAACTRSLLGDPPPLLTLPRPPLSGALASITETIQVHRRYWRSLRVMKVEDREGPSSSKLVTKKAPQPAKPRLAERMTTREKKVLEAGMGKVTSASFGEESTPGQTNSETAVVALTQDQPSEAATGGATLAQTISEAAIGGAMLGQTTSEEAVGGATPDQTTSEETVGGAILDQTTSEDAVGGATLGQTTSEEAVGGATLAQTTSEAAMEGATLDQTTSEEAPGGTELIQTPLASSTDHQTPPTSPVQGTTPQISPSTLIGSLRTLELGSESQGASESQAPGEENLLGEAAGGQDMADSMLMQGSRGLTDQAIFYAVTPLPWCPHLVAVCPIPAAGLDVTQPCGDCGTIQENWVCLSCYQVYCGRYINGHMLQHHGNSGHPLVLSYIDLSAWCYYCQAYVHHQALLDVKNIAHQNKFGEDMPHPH

[11] = target: Histone deacetylase 4 (Homo sapiens, UniProt P56524); test: Inhibition of HDAC4 by fluorometric assay
Sequence of Histone deacetylase 4 (P56524 whole entry): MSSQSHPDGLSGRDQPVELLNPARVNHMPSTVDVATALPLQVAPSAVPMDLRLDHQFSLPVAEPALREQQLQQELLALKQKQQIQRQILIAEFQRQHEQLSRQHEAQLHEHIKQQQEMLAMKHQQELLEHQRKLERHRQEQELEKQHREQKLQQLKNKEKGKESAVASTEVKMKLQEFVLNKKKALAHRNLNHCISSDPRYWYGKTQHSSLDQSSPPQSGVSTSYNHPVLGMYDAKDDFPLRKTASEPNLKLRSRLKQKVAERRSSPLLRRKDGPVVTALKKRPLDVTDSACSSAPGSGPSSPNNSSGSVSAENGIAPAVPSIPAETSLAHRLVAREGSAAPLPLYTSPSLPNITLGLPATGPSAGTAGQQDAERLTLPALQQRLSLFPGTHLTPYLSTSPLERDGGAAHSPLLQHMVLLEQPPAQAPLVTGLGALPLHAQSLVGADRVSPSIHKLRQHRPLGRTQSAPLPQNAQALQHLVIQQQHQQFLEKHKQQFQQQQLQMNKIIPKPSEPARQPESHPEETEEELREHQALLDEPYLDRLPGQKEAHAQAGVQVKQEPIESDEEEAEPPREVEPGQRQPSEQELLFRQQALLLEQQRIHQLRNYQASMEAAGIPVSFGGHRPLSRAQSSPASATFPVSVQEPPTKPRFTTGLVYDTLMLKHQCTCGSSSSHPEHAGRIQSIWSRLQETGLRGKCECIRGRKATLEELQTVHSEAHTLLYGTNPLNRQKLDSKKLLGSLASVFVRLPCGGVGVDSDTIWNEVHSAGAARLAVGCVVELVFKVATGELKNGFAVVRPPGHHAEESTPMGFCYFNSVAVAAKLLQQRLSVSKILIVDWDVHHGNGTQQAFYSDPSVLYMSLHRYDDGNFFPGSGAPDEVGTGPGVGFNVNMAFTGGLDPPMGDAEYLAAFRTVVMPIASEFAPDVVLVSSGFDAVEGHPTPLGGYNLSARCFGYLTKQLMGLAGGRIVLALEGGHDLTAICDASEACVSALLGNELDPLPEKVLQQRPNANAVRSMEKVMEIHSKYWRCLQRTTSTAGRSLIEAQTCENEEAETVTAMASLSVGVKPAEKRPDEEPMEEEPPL

[12] = target: T2, Histone deacetylase 8 (Homo sapiens, UniProt Q9BY41); test: Inhibition of HDAC8 by fluorometric assay
T2 sequence (Q9BY41 whole entry): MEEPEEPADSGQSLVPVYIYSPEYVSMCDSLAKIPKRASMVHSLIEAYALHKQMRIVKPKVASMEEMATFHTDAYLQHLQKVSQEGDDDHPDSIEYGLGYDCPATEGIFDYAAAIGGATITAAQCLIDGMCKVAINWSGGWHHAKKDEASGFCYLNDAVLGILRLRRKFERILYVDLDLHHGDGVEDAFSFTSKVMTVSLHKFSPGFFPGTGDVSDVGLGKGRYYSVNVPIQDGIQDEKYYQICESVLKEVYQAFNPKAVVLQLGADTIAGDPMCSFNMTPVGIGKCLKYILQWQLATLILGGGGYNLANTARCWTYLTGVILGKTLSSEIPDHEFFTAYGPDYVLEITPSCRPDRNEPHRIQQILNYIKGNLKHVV

[13] = target: Histone deacetylase 2 (Homo sapiens, UniProt Q92769); test: Inhibition of HDAC2 by fluorometric assay
Sequence of Histone deacetylase 2 (Q92769 whole entry): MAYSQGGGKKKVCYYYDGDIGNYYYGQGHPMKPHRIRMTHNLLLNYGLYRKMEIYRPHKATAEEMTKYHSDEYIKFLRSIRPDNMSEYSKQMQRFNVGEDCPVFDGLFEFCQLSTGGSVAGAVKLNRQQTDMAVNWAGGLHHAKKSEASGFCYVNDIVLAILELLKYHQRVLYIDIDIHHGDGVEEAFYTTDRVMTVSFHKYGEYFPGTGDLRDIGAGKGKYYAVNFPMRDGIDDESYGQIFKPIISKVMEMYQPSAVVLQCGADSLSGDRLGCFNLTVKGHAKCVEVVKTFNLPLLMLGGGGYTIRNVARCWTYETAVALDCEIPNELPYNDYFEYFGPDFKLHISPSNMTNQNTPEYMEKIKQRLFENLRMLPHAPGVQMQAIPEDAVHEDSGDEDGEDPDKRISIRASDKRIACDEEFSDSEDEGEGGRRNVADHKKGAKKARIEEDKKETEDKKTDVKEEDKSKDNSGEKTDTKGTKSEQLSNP

[14] = target: Histone deacetylase 1 (Homo sapiens, UniProt Q13547); test: Inhibition of HDAC1 by fluorometric assay
Sequence of Histone deacetylase 1 (Q13547 whole entry): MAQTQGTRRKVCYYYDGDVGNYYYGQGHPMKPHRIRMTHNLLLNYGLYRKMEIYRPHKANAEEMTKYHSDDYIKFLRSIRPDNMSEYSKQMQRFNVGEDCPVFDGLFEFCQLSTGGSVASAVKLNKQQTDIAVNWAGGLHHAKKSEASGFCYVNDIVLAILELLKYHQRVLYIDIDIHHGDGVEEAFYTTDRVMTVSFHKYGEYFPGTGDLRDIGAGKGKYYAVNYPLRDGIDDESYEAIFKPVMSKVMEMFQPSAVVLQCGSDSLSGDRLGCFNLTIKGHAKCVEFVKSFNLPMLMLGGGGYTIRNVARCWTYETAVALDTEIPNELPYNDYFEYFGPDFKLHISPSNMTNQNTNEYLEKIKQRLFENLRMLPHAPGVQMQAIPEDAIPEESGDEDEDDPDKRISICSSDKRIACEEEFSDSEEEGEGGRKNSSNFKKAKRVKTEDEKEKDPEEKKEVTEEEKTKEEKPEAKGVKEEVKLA

[15] = target: Histone deacetylase; test: Inhibition of HDAC in human HeLa cells nuclear extracts by fluorometric assay; format: cell-based

| SMILES | inhibition [1] | GI50 [8] | IC50 [10] | IC50 [11] | IC50 [12] | IC50 [13] | IC50 [14] | IC50 [15] | GI50 at 72 h [2] | GI50 [3] | GI50 at 72 h [4] | GI50 [5] | GI50 [6] | GI50 [7] | GI50 [9] |
| --- | --- | --- | --- | --- | --- | --- | --- | --- | --- | --- | --- | --- | --- | --- | --- |
| O=C(NO)c1cccc(-c2cn(CCc3ccsc3)nn2)c1 | inactive | – | 1.1 µM | > 100 µM | 100 nM | > 100 µM | > 100 µM | 44 µM | – | – | – | – | – | – | – |
| O=C(NO)c1cccc(-c2cn(Cc3ccccc3)nn2)c1 | inactive | – | 7.9 µM | 30 µM | 350 nM | 65 µM | 41 µM | 37 µM | – | – | – | – | – | – | – |
| O=C(NO)c1cccc(-c2cn(CCc3ccccc3)nn2)c1 | inactive | 11 µM | 3.2 µM | > 100 µM | 180 nM | 76 µM | > 100 µM | 23 µM | > 100 µM | 27 µM | > 100 µM | 39 µM | 30 µM | 19 µM | 79 µM |

The next lines start with results.

| inhibition [1] | GI50 [8] | IC50 [10] | IC50 [11] | IC50 [12] | IC50 [13] | IC50 [14] | IC50 [15] | SMILES | GI50 at 72 h [2] | GI50 [3] | GI50 at 72 h [4] | GI50 [5] | GI50 [6] | GI50 [7] | GI50 [9] |
| --- | --- | --- | --- | --- | --- | --- | --- | --- | --- | --- | --- | --- | --- | --- | --- |
| inactive | 7.6 µM | – | – | – | – | – | – | O=C(NO)c1cccc(-c2cn(CSc3ccccc3)nn2)c1 | > 100 µM | 6.4 µM | > 100 µM | 12 µM | 15 µM | 11 µM | 23 µM |
| – | 11 µM | – | – | – | – | – | – | COc1ccc(Cn2ccc3ccc(C(=O)NO)cc32)cc1 | > 100 µM | 3.9 µM | 97 µM | 14 µM | 25 µM | 15 µM | > 100 µM |
